# S1P3 agonist: human S1P3 receptor agonists, primary screen, cell-based, primary and confirmation, NFAT-BLA reporter. 60,000 tested, 0.1% active. Sphingosine 1-phosphate receptor 3 (Homo sapiens), Q99500. activation, % at 4.5 µM. AID 373, 2006. S1P3 NFAT-BLA reporter cells, agonism, FRET ratio; relative to 1 µM S1P, basal subtracted;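 active = activation above the screen-wide mean plus 3 SD, cut at about 4.5% in these data, passing the limit was not always enough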
# Target sequence (Q99500 whole entry, looked up): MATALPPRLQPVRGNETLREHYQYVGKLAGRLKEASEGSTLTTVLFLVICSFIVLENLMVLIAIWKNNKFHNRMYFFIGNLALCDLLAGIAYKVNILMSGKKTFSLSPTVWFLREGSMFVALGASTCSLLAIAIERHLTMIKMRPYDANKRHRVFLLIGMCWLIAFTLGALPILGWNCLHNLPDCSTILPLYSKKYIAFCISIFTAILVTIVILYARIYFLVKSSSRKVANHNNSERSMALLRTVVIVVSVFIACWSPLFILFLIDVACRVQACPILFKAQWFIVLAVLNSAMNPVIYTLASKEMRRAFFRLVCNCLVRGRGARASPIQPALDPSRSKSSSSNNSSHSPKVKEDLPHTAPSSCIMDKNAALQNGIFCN
#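 Measure – % activation relative to 1 µM S1P (100%), per plate · System – stable CHO line with human S1P3, Gα16, NFAT-BLA reporter · Timing – cells plated overnight, compound 4 h 37 °C, substrate 2 h RT · Technique – fluorescent BLA substrate, ex 405 nm, em 460/535 nm ratio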
# HTR1E agonist: 5-HT1E receptor agonists, primary screen, cell-based, HTS; 5-hydroxytryptamine receptor 1E (Homo sapiens), P28566; CHO 5-HT1E Ga15 NFAT-bla reporter, FRET; 0% DMSO wells, 100% control agonist wells; activation, % at 6 µM; 65,000 tested, 0.69% active;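 active = activation above a set limit, the screen-wide mean activation plus 3 SD, cut at about 8.5% in these data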;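 note: 100% = positive control agonist at 1 µM giving full maximal response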
# 5HT1a antag: human 5-HT1a receptor antagonists, primary screen, cell-based, CHO, Ga15 NFAT-bla reporter. CHO 5-HT1a Ga15 NFAT-bla reporter, antagonist mode. inhibition, % at 10 µM. 62,000 tested, 0.68% active. AID 612, 2007;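 active = inhibition above the mean of all tested compounds plus 3 SD, cut at about 43% in these data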;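 note: receptor stimulated by 5-CT agonist at 100 nM near EC80; beta-lactamase reporter measured by ratiometric fluorescence of a cleavable substrate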
# 5HT1a ag: human 5-HT1a receptor agonists, primary screen, cell-based, CHO, Ga15 NFAT-bla reporter; 65,000 tested, 0.56% active; 5-hydroxytryptamine receptor 1A (Homo sapiens), P08908; CHO 5-HT1a Ga15 NFAT-bla reporter, FRET ratio; 0% basal, 100% maximal reference agonist; activation, % at 10 µM;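 active = activation above the screen-wide mean activation plus 3 SD, cut at about 19% in these data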;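 note: 0% = DMSO wells and 100% = 5-CT at EC100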
# S1P1 ag-PAM: S1P1 agonists and agonism potentiators, primary screen, cell-based, primary and confirmation screens, CRE-bla reporter; 56,000 tested, 0.57% active; activation, % at 9.5 µM; Sphingosine 1-phosphate receptor 1 (Homo sapiens), P21453; AID 449, 2006; S1P1 CRE-bla cells, forskolin, beta-lactamase FRET, potentiator mode; S1P1 agonist co-added at EC20, 2 nM; 100% = saturating reference agonist, 0% = basal;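 active = activation above a cutoff set at the mean activation of all tested compounds plus 3 SD, cut at about 54% in these data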;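 note: forskolin at 4 µM as EC80 and the EC20 agonist is SEW2871; 100% = SEW2871 at its EC100 plus forskolin at EC80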
# 5HT1E antag: 5-HT1E receptor antagonists, primary screen, cell-based, HTS; 5-hydroxytryptamine receptor 1E (Homo sapiens), P28566; CHO 5-HT1E Ga15 NFAT-bla reporter, FRET, antagonist; inhibition, % at 6 µM; 65,000 tested, 0.99% active; AID 571, 2007;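 active = inhibition above a set limit, the mean inhibition across every tested compound plus 3 SD, cut at about 29% in these data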;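 note: signal is the 460 over 535 nm emission ratio of beta-lactamase substrate; 0% = agonist plus DMSO wells and 100% = wells without agonist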
# * = called active by the depositor; nt = no result shown. In the library only some 3% were active in any assay of this set; here they are far more common.
SMILES,S1P3 agonist,HTR1E agonist,5HT1a antag,5HT1a ag,S1P1 ag-PAM,5HT1E antag
Oc1c(C(Nc2ccccn2)c2ccccn2)ccc2cccnc12 (centres undefined),0,0,48*,-2,12,43*
CCc1c(C)nc2cc(-c3ccc(OC)c(OC)c3)nn2c1N1CCCC1,nt,0,15,1,nt,31*
COCCn1c(=O)[nH]c2cc(C(=O)NCCN3CCN(c4cccc(Cl)c4)CC3)ccc2c1=O,nt,2,23,28*,nt,8
O=C1C(=O)N(CCCn2ccnc2)C(c2cccnc2)/C1=C(/O)c1ccc(Cl)cc1 (centres undefined),0,0,-10,0,-11,-1
CCN(CC)CCCN1C(=O)C(O)=C(C(=O)c2cccs2)C1c1ccccn1 (centres undefined),-1,0,3,-2,1,-6
CC1CN(C(=O)CN2C(=O)NC3(CCCCCCC3)C2=O)CC(C)O1 (centres undefined),0,20*,-11,-1,-10,-9
COc1ccc(C2C=C(c3ccccc3)Nc3nc(CCCO)nn32)cc1 (centres undefined),0,0,13,-2,8,24
COc1cc(CN2CCN(c3cccc(C)c3C)CC2)cc(Br)c1O,-2,36*,10,1,-20,2
COc1ccccc1N1CCN(C/C=C/c2ccc(N(C)C)cc2)CC1,-1,9.7*,79*,-1,-20,-18
Cc1cc(C(=O)Nc2sc(C)c(-c3ccc(F)cc3)c2C(N)=O)no1,0,1,0,12,102*,-7
COc1cc(OC)cc(C(=O)NC2CC3CCC(C2)N3Cc2ccco2)c1 (centres undefined),1,-1,-4,0,4,-12
Cn1c2ccc(Cl)cc2c2nc3ccccc3nc21,1,0,10,2,-104,37*
COc1ccc(C2C=C(c3cccs3)Nc3nc(CCCO)nn32)cc1 (centres undefined),0,-1,28,-5,27,37*
COc1ccccc1N1CCN(C(=O)CSc2nc3ncnc(N)c3[nH]2)CC1,-1,3,-8,1,nt,1
CCCc1cc(=O)oc2cc3oc(C)c(C)c3cc12,0,0,12,-3,-28,12
O=C(NC1CCCC1)C1C2C=CC(C2)C1C(=O)N1CCOCC1 (centres undefined),-2,-1,5,-2,11,5
COc1ccc(N2CCN(c3nc(NCCc4ccc(OC)c(OC)c4)nc(OC)n3)CC2)cc1,-2,0,46*,5,-23,21
CCOC(=O)c1cnc(=O)[nH]c1C,0,0,8,-1,-4,-4
CCCS(=O)(=O)N1CCCC(C(=O)NCCN2CCC(Cc3ccccc3)CC2)C1 (centres undefined),0,0,46*,-2,-28,-4
CCC1CCCCN1C(=O)CSc1nnc(-c2ccco2)o1 (centres undefined),-1,-1,6,2,12,8
CC1(C)Cc2cccc(OCC(O)CNCc3ccccn3)c2O1 (centres undefined),-2,0,21,-1,14,10
N#Cc1c(-c2ccco2)cc(-c2cccnc2)nc1N,1,0,0,0,-74,38*
C/C=C/c1ccc(OCCSc2nc(C)cc(=O)[nH]2)c(OC)c1,0,0,-10,1,nt,-2
Clc1cccc(N2CCN(CCNc3nc4ccccc4n4cnnc34)CC2)c1,-1,8.9*,17,6,-13,6
CCOC(=O)Nc1ccc2c(c1)ncn2C1CCCCC1,0,39*,17,1,7,19
COc1ccccc1N1CCN(C(=O)c2ccc(S(=O)(=O)N3CCCC3)cc2)CC1,0,0,-11,1,-13,3

# From PubChem
